# Test results taken from article PMC6720533 (Biomolecules & Therapeutics, 2019).
# How the values were obtained:
# [1] = system: Jurkat cells; assay: Proliferation, viable cell count by trypan blue exclusion; type: cell-based, human; details: 72 h
# Summary of the method: (§1)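 Human B-ALL (SEM, RS4;11) and T-ALL (Jurkat, CEM) lines were grown with 10% heat-inactivated FBS and penicillin/streptomycin at 37°C, 5% CO2. Cells took test compound at 0.1–5.0 μM (methods: 0.5–5.0 μM) or DMSO for up to 72 h. Viable cells were counted by trypan blue exclusion and expressed relative to control (100%). IC50 came from three separate experiments, each in triplicate.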
# [2] = target: IGF-1R (Homo sapiens, UniProt P08069); assay: Kinase activity screening; type: biochemical; details: FX-9 at 2.5 μM, ATP at Km (200 μM)
# IGF-1R, sequence (P08069 31-1367): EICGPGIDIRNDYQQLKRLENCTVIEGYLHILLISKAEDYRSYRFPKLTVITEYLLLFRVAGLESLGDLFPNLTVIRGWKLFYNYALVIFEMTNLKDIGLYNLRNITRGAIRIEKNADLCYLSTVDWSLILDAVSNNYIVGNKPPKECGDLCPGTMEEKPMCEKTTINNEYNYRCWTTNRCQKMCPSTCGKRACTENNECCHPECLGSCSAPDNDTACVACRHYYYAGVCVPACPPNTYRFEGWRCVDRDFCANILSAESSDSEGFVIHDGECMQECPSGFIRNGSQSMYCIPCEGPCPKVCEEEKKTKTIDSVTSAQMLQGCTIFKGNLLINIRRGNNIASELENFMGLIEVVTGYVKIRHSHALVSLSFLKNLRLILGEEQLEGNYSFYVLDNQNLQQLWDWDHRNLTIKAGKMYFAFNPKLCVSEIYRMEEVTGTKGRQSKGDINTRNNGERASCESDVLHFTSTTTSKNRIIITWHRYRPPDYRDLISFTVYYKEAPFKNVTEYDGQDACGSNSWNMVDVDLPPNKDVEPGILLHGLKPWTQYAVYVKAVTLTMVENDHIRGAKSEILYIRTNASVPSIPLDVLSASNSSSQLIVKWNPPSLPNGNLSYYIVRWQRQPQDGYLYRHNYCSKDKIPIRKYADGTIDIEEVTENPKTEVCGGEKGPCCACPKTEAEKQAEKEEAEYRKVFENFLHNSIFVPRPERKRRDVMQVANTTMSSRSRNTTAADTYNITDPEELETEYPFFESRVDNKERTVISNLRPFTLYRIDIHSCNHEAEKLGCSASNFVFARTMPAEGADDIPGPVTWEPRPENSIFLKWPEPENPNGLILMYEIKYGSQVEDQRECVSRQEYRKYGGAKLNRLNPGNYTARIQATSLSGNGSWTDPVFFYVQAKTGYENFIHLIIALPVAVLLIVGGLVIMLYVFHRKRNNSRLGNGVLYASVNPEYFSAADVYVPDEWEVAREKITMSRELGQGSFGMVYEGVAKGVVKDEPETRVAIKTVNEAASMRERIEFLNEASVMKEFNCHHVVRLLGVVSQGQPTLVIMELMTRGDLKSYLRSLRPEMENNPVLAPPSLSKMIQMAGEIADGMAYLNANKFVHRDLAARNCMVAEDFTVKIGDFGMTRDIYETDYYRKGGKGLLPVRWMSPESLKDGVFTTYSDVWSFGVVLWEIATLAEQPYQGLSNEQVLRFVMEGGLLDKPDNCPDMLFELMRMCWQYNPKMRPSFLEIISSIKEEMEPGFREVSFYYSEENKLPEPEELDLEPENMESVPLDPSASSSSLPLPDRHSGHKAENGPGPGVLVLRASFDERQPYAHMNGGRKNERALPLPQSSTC
# Summary of the method: (§2)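 Radiometric substrate-phosphorylation screen covering a panel of 58 human kinases run by a contract service. […] Activity is given as a percentage of mean activity in positive control samples (100%). Values <30% were scored strong hits, 30–70% partial hits and >70% no hit.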
# [3] = target: PKA (Homo sapiens, UniProt P17612); assay: Kinase activity screening; type: biochemical; details: FX-9 at 2.5 μM, ATP at Km (10 μM)
# Summary of the method: as §2
# [4] = target: SRPK1 (Homo sapiens, UniProt Q96SB4); assay: Kinase activity screening; type: biochemical; details: FX-9 at 2.5 μM, ATP at Km (10 μM)
# Summary of the method: (§3)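 Radiometric kinase-panel screen of 58 human kinases, measuring substrate phosphorylation. […] Activity is given as % of the mean positive-control kinase activity (100%). Below 30% counts as a strong hit, 30–70% as a partial hit, and above 70% as no hit.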
# [5] = system: cleaved caspase 3; assay: Western blot, RS4; type: cell-based, human; details: RS4;11, 2.5 μM and 5.0 μM, 48 h
# Summary of the method: (§4)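 SEM and RS4;11 cells were exposed to 2.5 or 5.0 μM test compound, or DMSO, for 48 h. Lysates of 1–5×10^6 cells were made in RIPA buffer with sonication. Cleaved caspase 3 was detected by western blot on PVDF with near-infrared imaging, using GAPDH as loading control.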
# [6] = target: NEK2 (Homo sapiens, UniProt P51955); assay: Kinase activity screening; type: biochemical; details: FX-9 at 2.5 μM, ATP at Km (120 μM)
# NEK2, sequence (P51955 whole entry): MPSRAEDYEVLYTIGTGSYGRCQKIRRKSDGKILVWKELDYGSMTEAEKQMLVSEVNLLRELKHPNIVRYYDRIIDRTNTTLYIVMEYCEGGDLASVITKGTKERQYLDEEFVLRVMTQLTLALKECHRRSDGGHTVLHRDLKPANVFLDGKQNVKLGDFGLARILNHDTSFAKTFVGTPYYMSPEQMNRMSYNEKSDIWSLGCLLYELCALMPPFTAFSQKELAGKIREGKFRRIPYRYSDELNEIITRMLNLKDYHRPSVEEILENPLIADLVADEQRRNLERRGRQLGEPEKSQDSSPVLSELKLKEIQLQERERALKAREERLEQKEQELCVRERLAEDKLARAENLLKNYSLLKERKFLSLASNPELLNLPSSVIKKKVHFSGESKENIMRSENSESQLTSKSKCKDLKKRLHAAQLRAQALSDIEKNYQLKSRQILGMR
# Summary of the method: as §2
# [7] = target: EGFR (Homo sapiens, UniProt P00533); assay: Kinase activity screening; type: biochemical; details: FX-9 at 2.5 μM, ATP at Km (10 μM)
# Summary of the method: as §2
# [8] = system: B- and T-ALL cells; assay: Proliferation, viable cell count by trypan blue exclusion; type: cell-based; details: Homo sapiens, read-out: IC50 values against B- and T-ALL cells
# Summary of the method: as §1
# [9] = target: Rse (Homo sapiens, UniProt Q06418); assay: Kinase activity screening; type: biochemical; details: FX-9 at 2.5 μM, ATP at Km (45 μM)
# Rse, sequence (Q06418 41-890): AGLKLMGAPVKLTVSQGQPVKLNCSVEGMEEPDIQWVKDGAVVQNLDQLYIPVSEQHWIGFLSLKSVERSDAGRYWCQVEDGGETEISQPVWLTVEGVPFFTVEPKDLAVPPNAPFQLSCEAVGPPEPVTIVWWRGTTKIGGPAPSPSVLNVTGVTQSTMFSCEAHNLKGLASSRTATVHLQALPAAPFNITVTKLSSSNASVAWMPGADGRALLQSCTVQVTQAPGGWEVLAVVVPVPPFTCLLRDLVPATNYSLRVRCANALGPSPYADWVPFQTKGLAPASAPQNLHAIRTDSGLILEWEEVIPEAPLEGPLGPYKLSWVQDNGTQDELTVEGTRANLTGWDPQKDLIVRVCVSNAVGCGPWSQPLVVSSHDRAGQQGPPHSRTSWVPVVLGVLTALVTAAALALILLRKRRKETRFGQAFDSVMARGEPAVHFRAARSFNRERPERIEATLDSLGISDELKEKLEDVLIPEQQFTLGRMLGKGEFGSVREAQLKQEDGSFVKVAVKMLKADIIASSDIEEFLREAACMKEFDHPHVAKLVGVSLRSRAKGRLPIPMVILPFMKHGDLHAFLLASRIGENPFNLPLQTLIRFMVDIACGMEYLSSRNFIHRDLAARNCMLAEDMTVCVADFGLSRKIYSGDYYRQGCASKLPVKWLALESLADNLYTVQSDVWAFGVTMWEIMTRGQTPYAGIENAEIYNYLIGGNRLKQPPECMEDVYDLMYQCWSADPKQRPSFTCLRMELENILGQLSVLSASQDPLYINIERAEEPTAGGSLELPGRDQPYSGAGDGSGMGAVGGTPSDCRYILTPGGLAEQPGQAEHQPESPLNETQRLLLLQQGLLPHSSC
# Summary of the method: as §3
# [10] = system: RS4;11 cells; assay: Apoptosis, Annexin V FITC / propidium iodide flow cytometry; type: cell-based, human; details: RS4;11, 5 μM, 72 h; DMSO 11.7%
# [11] = system: Jurkat cells; assay: WST-1 metabolic activity assay; type: cell-based; details: Homo sapiens, 72 h, read-out: metabolic activity
# Summary of the method: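 Test compound came from a 10 mM DMSO stock. Cells were seeded at 5×10^4/well in triplicate with 5 or 10 μM final compound; controls got matched DMSO. After 72 h at 37°C, 5% CO2, WST-1 was added for a further 3 h. Absorbance was read at 450 nm (reference 620 nm), and metabolic activity given as % of DMSO control.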
# [12] = system: cleaved caspase 3; assay: Western blot, SEM cells; type: cell-based, human; details: 2.5 μM and 5.0 μM, 48 h
# Summary of the method: as §4
# [13] = target: IRAK4 (Homo sapiens, UniProt Q9NWZ3); assay: Kinase activity screening; type: biochemical; details: FX-9 at 2.5 μM, ATP at Km (200 μM)
# Summary of the method: as §2
# [14] = target: Mnk2 (Homo sapiens, UniProt Q9HBH9); assay: Kinase activity screening; type: biochemical; details: FX-9 at 2.5 μM, ATP at Km (120 μM)
# Summary of the method: as §2
# [15] = target: CHK1 (Homo sapiens, UniProt O14757); assay: Kinase activity screening; type: biochemical; details: FX-9 at 2.5 μM, ATP at Km (90 μM)
# Summary of the method: as §2
# [16] = target: PI3 Kinase (p110d/p85a) (Homo sapiens, UniProt O00329); assay: Kinase activity screening; type: biochemical; details: FX-9 at 2.5 μM, ATP at Km (200 μM)
# Summary of the method: as §2
# [17] = system: SEM cells; assay: Apoptosis, Annexin V FITC / propidium iodide flow cytometry; type: cell-based, human; details: 5 μM, 72 h, DMSO 7.4%
# [18] = target: Pim-1 (Homo sapiens, UniProt P11309); assay: Kinase activity screening; type: biochemical; details: FX-9 at 2.5 μM, ATP at Km (90 μM)
# Summary of the method: as §3
# [19] = target: MAPKAP-K2 (Homo sapiens, UniProt P49137); assay: Kinase activity screening; type: biochemical; details: FX-9 at 2.5 μM, ATP at Km (90 μM)
# Summary of the method: as §2
# [20] = target: CaMKI (Homo sapiens, UniProt Q14012); assay: Kinase activity screening; type: biochemical; details: FX-9 at 2.5 μM, ATP at Km (200 μM)
# CaMKI, sequence (Q14012 whole entry): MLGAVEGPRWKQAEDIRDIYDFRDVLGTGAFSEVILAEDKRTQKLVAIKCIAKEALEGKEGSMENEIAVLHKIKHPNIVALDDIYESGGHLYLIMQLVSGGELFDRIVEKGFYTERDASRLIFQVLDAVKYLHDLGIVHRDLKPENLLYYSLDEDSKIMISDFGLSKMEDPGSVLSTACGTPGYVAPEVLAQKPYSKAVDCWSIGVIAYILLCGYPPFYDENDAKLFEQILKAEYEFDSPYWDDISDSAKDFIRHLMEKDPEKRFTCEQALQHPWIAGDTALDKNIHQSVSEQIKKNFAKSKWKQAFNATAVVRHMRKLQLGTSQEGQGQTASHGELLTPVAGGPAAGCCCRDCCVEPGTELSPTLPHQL
# Summary of the method: as §2
# [21] = system: p-p38; assay: Western blot, SEM cells; type: cell-based, human; details: 2.5 μM or 5.0 μM, 48 h
# Summary of the method: (§5)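 SEM or RS4;11 cells took DMSO, 2.5 or 5.0 μM test compound for 48 h. Cells (1–5×10^6) were lysed in RIPA buffer with sonication, run on SDS gels, blotted to PVDF and imaged by near-infrared fluorescence. Bands were normalised to GAPDH, and the phospho/total protein ratio was set relative to DMSO control (=1).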
# [22] = target: PI3 Kinase (p110a/p85a) (Homo sapiens, UniProt P42336); assay: Kinase activity screening; type: biochemical; details: FX-9 at 2.5 μM, ATP at Km (200 μM)
# PI3 Kinase (p110a/p85a), sequence (P42336 whole entry): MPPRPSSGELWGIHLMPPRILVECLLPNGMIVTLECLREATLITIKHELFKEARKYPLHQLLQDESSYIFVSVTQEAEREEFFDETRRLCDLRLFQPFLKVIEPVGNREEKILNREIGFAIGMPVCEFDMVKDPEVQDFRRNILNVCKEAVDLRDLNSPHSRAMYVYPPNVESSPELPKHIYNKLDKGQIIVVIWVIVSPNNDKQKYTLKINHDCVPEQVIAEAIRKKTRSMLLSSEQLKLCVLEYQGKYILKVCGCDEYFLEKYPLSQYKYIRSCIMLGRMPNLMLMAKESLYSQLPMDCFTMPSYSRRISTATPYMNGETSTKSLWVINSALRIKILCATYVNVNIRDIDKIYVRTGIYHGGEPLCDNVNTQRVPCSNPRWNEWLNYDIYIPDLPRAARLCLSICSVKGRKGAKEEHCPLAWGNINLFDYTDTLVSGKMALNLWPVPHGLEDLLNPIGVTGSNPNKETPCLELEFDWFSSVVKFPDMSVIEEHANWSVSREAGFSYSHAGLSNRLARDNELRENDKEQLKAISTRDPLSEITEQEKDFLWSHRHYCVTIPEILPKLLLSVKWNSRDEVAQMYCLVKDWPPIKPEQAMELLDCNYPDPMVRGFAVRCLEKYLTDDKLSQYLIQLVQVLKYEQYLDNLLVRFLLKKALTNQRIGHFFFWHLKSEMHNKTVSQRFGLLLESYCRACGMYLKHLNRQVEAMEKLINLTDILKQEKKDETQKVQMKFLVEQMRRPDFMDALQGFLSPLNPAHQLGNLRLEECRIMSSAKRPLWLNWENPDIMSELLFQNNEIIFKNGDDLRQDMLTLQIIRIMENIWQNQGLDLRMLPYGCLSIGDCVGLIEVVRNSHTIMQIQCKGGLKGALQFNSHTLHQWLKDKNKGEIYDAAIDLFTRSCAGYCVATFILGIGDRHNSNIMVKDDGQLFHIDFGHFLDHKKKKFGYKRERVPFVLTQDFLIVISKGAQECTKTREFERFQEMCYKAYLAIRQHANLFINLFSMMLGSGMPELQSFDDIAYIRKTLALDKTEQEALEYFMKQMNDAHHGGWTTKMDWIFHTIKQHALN
# PI3 Kinase (p110a/p85a), sequence (P27986 whole entry partner): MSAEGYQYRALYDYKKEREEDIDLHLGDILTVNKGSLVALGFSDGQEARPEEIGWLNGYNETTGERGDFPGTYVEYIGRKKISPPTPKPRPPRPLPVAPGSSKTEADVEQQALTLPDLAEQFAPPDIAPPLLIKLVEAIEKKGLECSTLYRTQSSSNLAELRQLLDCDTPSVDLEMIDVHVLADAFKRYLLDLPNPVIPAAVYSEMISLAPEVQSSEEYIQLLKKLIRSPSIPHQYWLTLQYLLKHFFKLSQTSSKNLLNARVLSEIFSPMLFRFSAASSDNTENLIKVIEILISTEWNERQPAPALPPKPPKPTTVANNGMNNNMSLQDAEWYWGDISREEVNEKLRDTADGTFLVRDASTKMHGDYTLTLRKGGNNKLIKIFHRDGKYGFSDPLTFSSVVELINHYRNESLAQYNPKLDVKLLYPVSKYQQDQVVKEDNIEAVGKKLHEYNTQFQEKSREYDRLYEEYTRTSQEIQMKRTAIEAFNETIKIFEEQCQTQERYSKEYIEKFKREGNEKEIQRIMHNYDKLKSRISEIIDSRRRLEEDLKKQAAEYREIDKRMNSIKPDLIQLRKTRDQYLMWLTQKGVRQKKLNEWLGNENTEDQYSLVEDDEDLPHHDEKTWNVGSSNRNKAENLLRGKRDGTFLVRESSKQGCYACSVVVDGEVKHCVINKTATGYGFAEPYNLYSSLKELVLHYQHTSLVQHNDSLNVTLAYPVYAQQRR
# Summary of the method: as §2
# [23] = target: PAK2 (Homo sapiens, UniProt Q13177); assay: Kinase activity screening; type: biochemical; details: FX-9 at 2.5 μM, ATP at Km (90 μM)
# Summary of the method: as §2
# [24] = target: Plk3 (Homo sapiens, UniProt Q9H4B4); assay: Kinase activity screening; type: biochemical; details: FX-9 at 2.5 μM, ATP at Km (70 μM)
# Summary of the method: as §3
# [25] = system: SEM cells; assay: Proliferation, viable cell count by trypan blue exclusion; type: cell-based, human; details: 72 h
# Summary of the method: as §1
# [26] = system: RS4;11 cells; assay: as above; type: cell-based, human
# Summary of the method: as §1
# [27] = target: CDK2/cyclinA (Homo sapiens, UniProt P24941); assay: Kinase activity screening; type: biochemical; details: FX-9 at 2.5 μM, ATP at Km (45 μM)
# Summary of the method: as §2
# [28] = system: pAKT; assay: Western blot, SEM cells; type: cell-based, human; details: 2.5 μM or 5.0 μM, 48 h
# Summary of the method: as §5
# [29] = Homo sapiens, read-out: IC50 based on proliferation
smiles,measurement,setting,value
"Cc1ccc(-c2cc3ccccc3c(N)n2)cc1 [FX-9, 3-(p-Tolyl)isoquinolin-1-amine]",Proliferation compared to control cells (100%),[1]; 2.5 μM,16.3%
same,IC50,[1]; [29],1670 ± 30 nM
same,Kinase activity (% control),[2],89 % control
same,Kinase activity (% control),[3],92 % control
same,Kinase activity (% control),[4],94 % control
same,cleaved caspase 3 protein (western blot),[5],increased amount of cleaved caspase 3
same,Kinase activity (% control),[6],106 % control
same,Kinase activity (% control),[7],101 % control
same,IC50,[8],540 to 1940 nM
same,Kinase activity (% control),[9],92 % control
same,Apoptosis (total of early apoptotic and late apoptotic and necrotic cells),[10],84.6%
same,viability at 5 µM,[11],10.4%
same,viability at 10 µM,[11],13.6%
same,cleaved caspase 3 protein (western blot),[12],increased amount of cleaved caspase 3
same,Kinase activity (% control),[13],95 % control
same,Kinase activity (% control),[14],90 % control
same,Kinase activity (% control),[15],94 % control
same,Kinase activity (% control),[16],100 % control
same,Apoptosis (total of early apoptotic and late apoptotic and necrotic cells),[17],75.9%
same,Kinase activity (% control),[18],99 % control
same,Kinase activity (% control),[19],87 % control
same,Kinase activity (% control),[20],100 % control
same,p-p38 level (western blot),[21],reduced
same,Kinase activity (% control),[22],101 % control
same,Kinase activity (% control),[23],88 % control
same,Kinase activity (% control),[24],99 % control
same,IC50,[25]; [29],1460 ± 10 nM
same,Proliferation compared to control cells (=100%),"[25]; SEM, 0.5 μM",69.5%
same,IC50,"[26]; Homo sapiens, RS4-11, 72 h, read-out: IC50 based on proliferation",540 ± 20 nM
same,Proliferation compared to control cells (=100%),"[26]; RS4;11, 0.5 μM, 72 h",60.0%
same,Kinase activity (% control),[27],90 % control
same,pAKT level (western blot),[28],reduced
